In one series the test system is MDA-MB-231. The experiment in a line: Antiproliferative activity against human MDA-MB-231 cells assessed as cell growth inhibition measured after 72 hrs by MTT assay. The class given is functional, cell-based. Conditions: MDA-MB-231, 72 h. Summed up:
(§1)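 Cells seeded at 2.5 × 10^4 cells/well, allowed 24 h before dosing, then exposed to increasing concentrations (0.5% DMSO final) for 72 h at 37 °C, 5% CO2. MTT added at 1 mg/mL final in complete media for 2 h, formazan dissolved in DMSO, absorbance read at 570 nm. 6–8 repeats per treatment; IC50 from concentration–response fit.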

Series [1] deals with A549. The experiment in a line: Antitumor activity in human A549 cells cultured as 3D spheroids assessed as fold decrease in spheroid volume at 0.5 uM measured up to 15 days by inverted microscopic analysis. Conditions: time <= 15 day. It is filed as functional. Summed up:
(§2)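 Spheroids formed from 2000 cells/well in ultra-low attachment U-bottom wells over 3 days, then given a single dose on day 3. Half the media was replenished every 3 days. Transmitted-light images were taken through day 15, and spheroid volume was computed from images and expressed as fold-difference. Mean ± SD, n = 8; unpaired t-test.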

Series [2] has as its system A549. In words: Antiproliferative activity against human A549 cells assessed as cell growth inhibition measured after 72 hrs by MTT assay. It is filed as functional, cell-based. Conditions: A549, 72 h. Summed up:
as §1

Series [3] concerns A549. The experiment in a line: Inhibition of gankyrin-proteasome protein-protein interaction in human A549 cells assessed as increase in phosphorylated p53 level at serine 6 residue at 0.04 to 0.33 uM measured after 48 hrs by Western blotting analysis. It is filed as cell-based. Conditions: dose 0.04-0.33 µM. Summed up:
(§3)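 Cells in 10 cm dishes treated with varying concentrations (0.5% DMSO final) or DMSO only for 48 h. Lysed in RIPA with protease/phosphatase inhibitors on ice for 60 min. 15 μg protein resolved under reducing conditions, transferred to PVDF, and probed for p53, phospho-p53 S6/S15, Rb, gankyrin and cyclophilin. Detection by HRP-secondary ECL.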

For series [4], the target named is T1, 26S proteasome non-ATPase regulatory subunit 10 (Homo sapiens) (UniProt O75832).
T1 sequence (whole entry): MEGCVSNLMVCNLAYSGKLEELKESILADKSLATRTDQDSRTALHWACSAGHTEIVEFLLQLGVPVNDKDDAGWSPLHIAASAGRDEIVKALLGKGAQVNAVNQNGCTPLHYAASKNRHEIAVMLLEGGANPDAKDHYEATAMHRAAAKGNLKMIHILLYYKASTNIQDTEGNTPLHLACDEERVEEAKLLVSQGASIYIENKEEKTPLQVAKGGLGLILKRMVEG
In words: Binding affinity to gankyrin (unknown origin) expressed in Escherichia coli BL21 (DE3) expression system assessed as decrease in thermal denaturation at 1.5 uM measured at 5 to 90 degreeC by circular dichroism spectropolarimeter analysis. Summed up: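 Recombinant His-tagged gankyrin expressed in E. coli BL21(DE3) Codon+RIL (IPTG 1 mM, 25 °C, ~5 h) and purified by Ni2+-IMAC. Thermal denaturation followed by CD at 217 nm over 5–90 °C with compound at 1.5 μM.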

A short description of series [5]: Metabolic stability in human liver microsomes assessed as compound remaining preincubated for 10 mins followed by NADPH addition measured after 60 mins by HPLC analysis. It is filed as ADME, Microsome. Conditions: read-out: Stability.
Series [6] deals with A549. In words: Colony formation in human A549 cells at 1 uM incubated for 48 hrs followed by replacement of fresh media every alternative day measured after 7 days by crystal violet staining based clonogenic assay relative to control. Conditions: A549, 48 h.
Series [7] in a line: Cytotoxicity against HEK293 cells assessed as cell growth inhibition measured after 72 hrs by MTT assay. It is filed as toxicity, cell-based. Conditions: human. Summed up:
as §1

In series [8] the test system is A549. The experiment in a line: Inhibition of colony formation in human A549 cells at 0.5 uM incubated for 48 hrs followed by replacement of fresh media every alternative day measured after 7 days by crystal violet staining based clonogenic assay relative to control; values are per cent of control. Conditions: A549, 48 h.
The target of series [9] is T1, 26S proteasome non-ATPase regulatory subunit 10 (Homo sapiens). The experiment in a line: Binding affinity to gankyrin (unknown origin) expressed in Escherichia coli BL21 (DE3) expression system assessed as formation of white precipitation of the compound at 1.5 uM.
Series [10] has as its system A549. In words: Antitumor activity against human A549 cells tumor spheroids assessed as decrease in live cells by measuring green fluorescence intensity measured at 15 days by calcein AM staining based fluorescence microscopic analysis. It is filed as functional, cell-based. Conditions: dose 0.15-5 µM, time 15.0 day, DDE = dose-dependent effect. Summed up:
(§4)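 Live/dead staining of 3D spheroids at day 15 after single-dose treatment: media replaced by kit reagent with calcein AM (live, green) and EthD-III (dead, red), 30 min in dark at room temperature, imaged at 4X by fluorescence microscopy. Mean ± SD, n = 4; unpaired Student's t-test.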

Series [11] has as its system A549. In words: Inhibition of gankyrin-proteasome protein-protein interaction in human A549 cells assessed as increase in phosphorylated p53 level at serine 6 residue at 0.12 to 1 uM measured after 48 hrs by Western blotting analysis. The class given is cell-based. Conditions: dose 0.12-1 µM. Summed up: as §3
Series [12] has as its system A549. The experiment in a line: Antitumor activity in human A549 cells cultured as 3D spheroids assessed as fold decrease in spheroid volume at 1 uM measured up to 15 days by inverted microscopic analysis. The class given is functional. Conditions: time <= 15 day. Summed up: as §2
Series [13] relates to A549. The experiment in a line: Antitumor activity against human A549 cells tumor spheroids assessed as increase in dead cells by measuring red fluorescence intensity measured at 15 days by EthD-III staining based fluorescence microscopic analysis. It is filed as functional, cell-based. Conditions: dose 0.15-5 µM, time 15.0 day, DDE = dose-dependent effect. Summed up: as §4

Series [14] deals with A549. In words: Inhibition of gankyrin-proteasome protein-protein interaction in human A549 cells assessed as increase in p53 level at 0.12 to 1 uM measured after 48 hrs by Western blotting analysis. The class given is cell-based. Conditions: dose 0.12-1 µM. Summed up:
as §3

Series [15] deals with A549. In words: Inhibition of gankyrin-proteasome protein-protein interaction in human A549 cells assessed as increase in phosphorylated p53 level at serine 6 residue at 0.60 to 5 uM measured after 48 hrs by Western blotting analysis. Conditions: dose 0.6-5 µM. The class given is cell-based. Summed up: as §3
Series [16] addresses T1, 26S proteasome non-ATPase regulatory subunit 10 (Homo sapiens). The experiment in a line: Binding affinity to gankyrin (unknown origin) assessed as change in melting temperature at 300 uM by SYPRO orange staining based thermal shift assay.
Series [17] concerns A549. In words: Inhibition of gankyrin-proteasome protein-protein interaction in human A549 cells assessed as increase in Rb level at 0.12 to 1 uM measured after 48 hrs by Western blotting analysis. The class given is cell-based. Conditions: dose 0.12-1 µM. Summed up: as §3

Activity calls are given as the source filed them. The calls are words filed in the database; no cut-off is given here. A value given as a limit tells only on which side of the number the result lay.

With `FC(F)(F)c1ccc(-c2cn(CCCC(=S)Nc3ccc(-c4ccccc4)cc3)nn2)cc1`, the IC50 in the series with MDA-MB-231 was over 100 µM; in the series with A549 [2], 1 µM. The “fold change (FC)” value was found to be 3.8 in the series with A549 [1] and 4 in the series with A549 [12]. Further, the result (with A549 [3]; in series [4]; in [9]; in the series with A549 [11]; with A549 [14]; in the series on A549 [15]) was Active. Also, the result (in series [16]; with A549 [17]) was Active. In addition, the remaining at 1 h in [5] came out at 80%. The growth, % of control at 1 µM in the series on A549 [6] amounted to 61.4%. In series [7], the IC50 at 72 h was over 100 µM. In the series on A549 [8], the growth, % of control at 0.5 µM worked out at 83.8%. Further, the Activity result with A549 [10] and with A549 [13] was “Dde” in each case.

Values taken from ChEMBL document CHEMBL5120910, “Small-Molecule Gankyrin Inhibition as a Therapeutic Strategy for Breast and Lung Cancer” (J Med Chem, 2022).
